Test results published in ChEMBL document CHEMBL3046481, “Design, synthesis, and bioactivity study of novel benzoylpyridazyl ureas” (2009).

How the values were obtained:
Format in all cases: functional
[1] = test system: Mythimna separata; experiment: Larvicidal activity against fourth-instar larval stage of Mythimna separata (Oriental armyworm) in compound pretreated corn leaves assessed as mortality at 200 mg/l at 25 +/-1 degC measured after 4 days
Summary of the method: (§1)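 Insects were laboratory-reared and the bioassay was repeated at 25 ± 1 °C as statistics required. Larvae were scored dead or alive, and mortality was corrected with Abbott's formula. Results are given as percentage mortality on a 0–100 scale, where 0 is no activity and 100 is total kill. Hexaflumuron was run under the same conditions as the reference.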

[2] = test system: Culex pipiens pallens; experiment: Larvicidal activity against fourth-instar larval stage of Culex pipiens pallens (mosquito) assessed as mortality at 2 mg/l at 25 +/-1 degC measured after 8 days; conditions: 192 h; summary of the method: as §1
[3] = test system: Mythimna separata; experiment: Larvicidal activity against fourth-instar larval stage of Mythimna separata (Oriental armyworm) in compound pretreated corn leaves assessed as mortality at 25 mg/l at 25 +/-1 degC measured after 4 days; summary of the method: as §1
[4] = test system: Mythimna separata; experiment: Larvicidal activity against fourth-instar larval stage of Mythimna separata (Oriental armyworm) in compound pretreated corn leaves assessed as mortality at 10 mg/l at 25 +/-1 degC measured after 4 days; summary of the method: as §1
[5] = test system: Culex pipiens pallens; experiment: Larvicidal activity against fourth-instar larval stage of Culex pipiens pallens (mosquito) assessed as mortality at 1 mg/l at 25 +/-1 degC measured after 8 days; conditions: 192 h; summary of the method: as §1
[6] = test system: Mythimna separata; experiment: Larvicidal activity against fourth-instar larval stage of Mythimna separata (Oriental armyworm) in compound pretreated corn leaves assessed as mortality at 100 mg/l at 25 +/-1 degC measured after 4 days; summary of the method: as §1
[7] = test system: Mythimna separata; experiment: Larvicidal activity against fourth-instar larval stage of Mythimna separata (Oriental armyworm) in compound pretreated corn leaves assessed as mortality at 50 mg/l at 25 +/-1 degC measured after 4 days; summary of the method: as §1
[8] = test system: Culex pipiens pallens; experiment: Larvicidal activity against fourth-instar larval stage of Culex pipiens pallens (mosquito) assessed as mortality at 0.25 mg/l at 25 +/-1 degC measured after 8 days; conditions: 192 h; summary of the method: as §1

| SMILES | mortality at 200 µg/mL [1] | mortality at 2 µg/mL [2] | other results |
| --- | --- | --- | --- |
| Cc1ccc(NC(=O)NC(=O)c2c(F)cccc2F)nn1 | 10% | 20% |  |
| O=C(NC(=O)c1c(F)cccc1F)Nc1ccc(Sc2ccccc2)nn1 | 20% |  |  |
| O=C(NC(=O)c1c(F)cccc1F)Nc1ccc(OCC(F)(F)F)nn1 |  |  | mortality at 25 µg/mL [3]: 100%; mortality at 10 µg/mL [4]: 80%; mortality at 1 µg/mL [5]: 30% |
| CCCCSc1ccc(NC(=O)NC(=O)c2c(F)cccc2F)nn1 | 100% |  | mortality at 100 µg/mL [6]: 100%; mortality at 50 µg/mL [7]: 90% |
| CC(C)Oc1ccc(NC(=O)NC(=O)c2c(F)cccc2F)nn1 | 100% | 10% | mortality at 100 µg/mL [6]: 100%; mortality at 50 µg/mL [7]: 70% |
| CCOc1ccc(NC(=O)NC(=O)c2c(F)cccc2F)nn1 | 100% | 20% | mortality at 100 µg/mL [6]: 100%; mortality at 50 µg/mL [7]: 80% |
| O=C(NC(=O)c1c(F)cccc1F)Nc1ccc(Oc2ccccc2Cl)nn1 | 20% | 40% |  |
| O=C(NC(=O)c1c(F)cccc1F)Nc1ccc(OCc2ccc(Cl)cc2)nn1 | 10% | 10% |  |
| O=C(NC(=O)c1c(F)cccc1F)Nc1ccc(Oc2ccc(Cl)cc2Cl)nn1 | 20% | 60% |  |
| O=C(NC(=O)c1c(F)cccc1F)Nc1ccc(Oc2c(Cl)cc(Cl)cc2Cl)nn1 |  | 20% | mortality at 100 µg/mL [6]: 10% |
| O=C(NC(=O)c1c(F)cccc1F)Nc1ccc(Oc2ccc(Br)cc2)nn1 | 30% | 100% | mortality at 1 µg/mL [5]: 90% |
| COc1ccc(Oc2ccc(NC(=O)NC(=O)c3c(F)cccc3F)nn2)cc1 | 10% | 10% |  |
| Cc1ccc(Oc2ccc(NC(=O)NC(=O)c3c(F)cccc3F)nn2)cc1 | 0% | 0% |  |
| O=C(NC(=O)c1c(F)cccc1F)Nc1ccc(Oc2ccc(Cl)cc2)nn1 | 10% | 20% |  |
| O=C(NC(=O)c1c(F)cccc1F)Nc1cc(Cl)c(OC(F)(F)C(F)F)c(Cl)c1 [HEXAFLUMURON] |  |  | mortality at 0.25 µg/mL [8]: 100%; mortality at 10 µg/mL [4]: 80% |
